Assay results from ChEMBL document CHEMBL2046381, “Defining the mechanism of action and enzymatic selectivity of psammaplin A against its epigenetic targets” (J Med Chem, 2012).
Active and inactive are the calls of the source.

Tests used:
Histone deacetylase 1 [1] = target: T1, Histone deacetylase 1 (Homo sapiens, UniProt Q13547); assay: Inhibition of human recombinant HDAC1 using Boc-lys(Ac)-AMC as substrate preincubated for 20 mins with substrate measured after 60 mins by fluorescence analysis
[2] = Growth inhibition of human WI38 cells after 96 hrs by sulphorhodamine B assay; assay type: cell-based; conditions: WI-38 cells
In short: (§1)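 SRB growth assay; MCF7 and WI38 seeded 4000 cells/well, A549 2000 cells/well, attached overnight, then exposed to freshly made drug solutions (0.1 to 50 μM) for 96 h. Fixed with cold 10% TCA, stained with 0.4% SRB; absorbance at 540 nm as percent of untreated control, IC50 from mean absorbance.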

[3] = target: T2, Protein deacetylase HDAC6 (Homo sapiens, UniProt Q9UBN7); assay: Inhibition of human recombinant HDAC6 using Boc-lys(Ac)-AMC as substrate preincubated for 20 mins with substrate measured after 60 mins by fluorescence analysis
T2 sequence (Q9UBN7 whole entry): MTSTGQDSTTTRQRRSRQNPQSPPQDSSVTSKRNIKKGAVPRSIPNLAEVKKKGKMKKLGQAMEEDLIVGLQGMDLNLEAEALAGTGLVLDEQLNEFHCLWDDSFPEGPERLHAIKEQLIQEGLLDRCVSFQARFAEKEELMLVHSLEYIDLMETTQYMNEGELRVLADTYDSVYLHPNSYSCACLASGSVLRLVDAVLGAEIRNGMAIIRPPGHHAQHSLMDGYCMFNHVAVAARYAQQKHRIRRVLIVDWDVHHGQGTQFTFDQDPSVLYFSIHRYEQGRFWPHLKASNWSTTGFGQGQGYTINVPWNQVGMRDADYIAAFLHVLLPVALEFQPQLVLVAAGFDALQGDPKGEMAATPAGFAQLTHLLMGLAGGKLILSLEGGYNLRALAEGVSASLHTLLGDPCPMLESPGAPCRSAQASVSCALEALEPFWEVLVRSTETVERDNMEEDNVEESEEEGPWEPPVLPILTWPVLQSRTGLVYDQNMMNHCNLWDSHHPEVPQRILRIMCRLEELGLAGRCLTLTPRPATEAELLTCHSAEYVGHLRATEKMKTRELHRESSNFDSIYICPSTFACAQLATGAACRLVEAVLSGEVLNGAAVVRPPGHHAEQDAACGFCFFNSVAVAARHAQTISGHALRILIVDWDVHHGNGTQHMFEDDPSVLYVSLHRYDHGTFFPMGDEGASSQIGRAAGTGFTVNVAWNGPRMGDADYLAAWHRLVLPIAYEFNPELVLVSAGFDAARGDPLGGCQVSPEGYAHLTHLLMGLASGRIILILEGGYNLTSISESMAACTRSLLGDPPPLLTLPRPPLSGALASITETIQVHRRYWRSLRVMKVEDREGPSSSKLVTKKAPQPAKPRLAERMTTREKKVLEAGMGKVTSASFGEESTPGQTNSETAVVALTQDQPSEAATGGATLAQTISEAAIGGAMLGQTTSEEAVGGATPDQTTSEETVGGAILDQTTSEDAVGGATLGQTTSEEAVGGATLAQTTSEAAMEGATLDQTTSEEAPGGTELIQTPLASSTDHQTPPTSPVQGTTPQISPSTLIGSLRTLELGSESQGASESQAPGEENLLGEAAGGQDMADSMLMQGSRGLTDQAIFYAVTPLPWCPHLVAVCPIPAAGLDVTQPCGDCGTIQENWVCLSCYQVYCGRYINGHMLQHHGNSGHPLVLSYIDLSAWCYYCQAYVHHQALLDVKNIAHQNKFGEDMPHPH

[4] = target: T3, Histone deacetylase-like amidohydrolase (Alcaligenes sp. (strain DSM 11172) (Bordetella sp. (strain FB188))) (UniProt Q70I53); assay: Inhibition of Bordetella sp. (strain FB188) N-terminus His-tagged HDAH expressed in Escherichia coli BL21 (DE3) up to 100 uM; conditions: Alcaligenaceae bacterium FB188
T3 sequence (whole entry): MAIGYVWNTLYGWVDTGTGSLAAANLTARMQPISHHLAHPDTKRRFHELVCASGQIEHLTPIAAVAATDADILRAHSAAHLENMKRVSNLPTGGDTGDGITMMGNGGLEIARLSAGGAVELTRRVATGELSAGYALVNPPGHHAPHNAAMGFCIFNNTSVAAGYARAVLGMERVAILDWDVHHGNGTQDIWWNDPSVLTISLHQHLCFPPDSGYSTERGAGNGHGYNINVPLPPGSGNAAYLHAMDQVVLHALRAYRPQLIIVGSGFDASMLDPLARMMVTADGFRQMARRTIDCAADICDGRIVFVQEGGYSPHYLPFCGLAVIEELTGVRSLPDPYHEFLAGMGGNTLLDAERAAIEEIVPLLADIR
In short: (§2)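 Recombinant N-terminal His6-tagged HDAH from Bordetella strain FB188, expressed in E. coli BL21, purified on zinc-loaded His-Trap column, eluted with 500 mM imidazole, dialyzed into assay buffer (>98% pure by SDS-PAGE). Tested directly against compounds; thiols generated in situ from disulfides with TCEP.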

A549 = assay: Growth inhibition of human A549 cells after 96 hrs by sulphorhodamine B assay; assay type: functional; conditions: A549, 96 h; in short: as §1
MCF7 [5] = assay: Growth inhibition of human MCF7 cells after 96 hrs by sulphorhodamine B assay; assay type: functional; conditions: MCF7, 96 h; in short: as §1
[6] = target: DNA (cytosine-5)-methyltransferase 1 (Homo sapiens, UniProt P26358); assay: Inhibition of full length N-terminal His6-tagged human DNMT1 at 120 uM after 1 hr by fluorescence analysis
In short: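 Baculovirus-expressed DNMT1 (80 nM final) with SAM (10 μM final) and hemimethylated hairpin oligo (125 nM final) in MOPS buffer pH 6.5 with 1 mM DTT, 1 h room temperature. Stopped with Gla1 plus 125 μM SAH, developed 7 h; fluorescence Ex 485/Em 520 nm. Thiols made in situ by TCEP reduction; no SAM as full-inhibition control.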

Histone deacetylase 1 [7] = target: T1, Histone deacetylase 1; assay: Inhibition of HDAC1 in human MCF7 cells assessed as up-regulation of acetylated histone H3 protein level at 1 uM after 24 hrs by Western blot analysis; assay type: cell-based
In short: (§3)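 MCF7 cells (5 × 10^6 per T75 flask) treated 24 h, harvested by trypsinization, lysed in RIPA on ice; 50 μg total protein resolved on 12% SDS-PAGE, transferred to nitrocellulose and probed for histone, acetylated histone, tubulin, acetylated tubulin, p21 and actin. Untreated cells as negative control.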

[8] = target: T4, Protein deacetylase HDAC6 (Homo sapiens) (UniProt Q9UBN7); assay: Inhibition of HDAC6 in human MCF7 cells assessed as change in tubulin acetylation level at 1 uM after 24 hrs by Western blot analysis; assay type: cell-based; in short: as §3
T4 sequence (whole entry): T2 sequence (Q9UBN7 whole entry)

[9] = target: T5, Histone deacetylase-like amidohydrolase (Alcaligenes sp. (strain DSM 11172) (Bordetella sp. (strain FB188)), UniProt Q70I53); assay: Inhibition of Bordetella sp. (strain FB188) N-terminus His-tagged HDAH expressed in Escherichia coli BL21 (DE3); set-up: species or system Alcaligenaceae bacterium FB188; in short: as §2
T5 sequence (Q70I53 whole entry): T3 sequence (whole entry)

Histone deacetylase 8 = target: T6, Histone deacetylase 8 (Homo sapiens, UniProt Q9BY41); assay: Inhibition of human recombinant HDAC8 using Boc-lys(Ac)-AMC as substrate preincubated for 20 mins with substrate measured after 60 mins by fluorescence analysis
T6 sequence (Q9BY41 whole entry): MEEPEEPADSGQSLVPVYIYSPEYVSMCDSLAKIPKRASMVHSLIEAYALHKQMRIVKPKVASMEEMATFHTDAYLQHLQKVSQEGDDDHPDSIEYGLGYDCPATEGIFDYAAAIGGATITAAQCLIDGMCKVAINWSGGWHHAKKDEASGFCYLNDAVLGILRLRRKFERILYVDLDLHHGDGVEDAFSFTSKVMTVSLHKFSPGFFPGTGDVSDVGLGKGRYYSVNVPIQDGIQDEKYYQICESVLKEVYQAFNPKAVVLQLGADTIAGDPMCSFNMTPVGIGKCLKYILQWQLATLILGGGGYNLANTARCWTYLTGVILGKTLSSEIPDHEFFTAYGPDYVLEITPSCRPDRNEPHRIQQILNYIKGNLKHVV

MCF7 [10] = assay: Inhibition of Class 1 histone deacetylase in human MCF7 cells assessed as up-regulation of p21 protein level at 1 uM after 24 hrs by Western blot analysis; assay type: cell-based; in short: as §3
MCF7 [11] = assay: Inhibition of Class 1 histone deacetylase in human MCF7 cells assessed as up-regulation of p21 protein level at 0.5 uM after 24 hrs by Western blot analysis; assay type: cell-based; in short: as §3

T1 sequence (Q13547 whole entry): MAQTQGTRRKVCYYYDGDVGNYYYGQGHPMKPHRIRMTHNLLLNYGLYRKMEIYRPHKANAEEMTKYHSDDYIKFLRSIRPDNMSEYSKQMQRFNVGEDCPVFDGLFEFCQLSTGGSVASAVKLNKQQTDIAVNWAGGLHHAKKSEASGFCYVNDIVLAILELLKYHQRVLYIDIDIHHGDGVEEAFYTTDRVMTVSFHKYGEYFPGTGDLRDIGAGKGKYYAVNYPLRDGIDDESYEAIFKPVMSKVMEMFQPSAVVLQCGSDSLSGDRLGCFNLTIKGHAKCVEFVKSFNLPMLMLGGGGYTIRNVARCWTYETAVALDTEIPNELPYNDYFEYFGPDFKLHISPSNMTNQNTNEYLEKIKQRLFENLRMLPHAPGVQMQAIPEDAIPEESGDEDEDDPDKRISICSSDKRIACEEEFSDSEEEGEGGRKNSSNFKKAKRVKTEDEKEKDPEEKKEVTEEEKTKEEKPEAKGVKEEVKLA
Sequence of DNA (cytosine-5)-methyltransferase 1 (P26358 whole entry): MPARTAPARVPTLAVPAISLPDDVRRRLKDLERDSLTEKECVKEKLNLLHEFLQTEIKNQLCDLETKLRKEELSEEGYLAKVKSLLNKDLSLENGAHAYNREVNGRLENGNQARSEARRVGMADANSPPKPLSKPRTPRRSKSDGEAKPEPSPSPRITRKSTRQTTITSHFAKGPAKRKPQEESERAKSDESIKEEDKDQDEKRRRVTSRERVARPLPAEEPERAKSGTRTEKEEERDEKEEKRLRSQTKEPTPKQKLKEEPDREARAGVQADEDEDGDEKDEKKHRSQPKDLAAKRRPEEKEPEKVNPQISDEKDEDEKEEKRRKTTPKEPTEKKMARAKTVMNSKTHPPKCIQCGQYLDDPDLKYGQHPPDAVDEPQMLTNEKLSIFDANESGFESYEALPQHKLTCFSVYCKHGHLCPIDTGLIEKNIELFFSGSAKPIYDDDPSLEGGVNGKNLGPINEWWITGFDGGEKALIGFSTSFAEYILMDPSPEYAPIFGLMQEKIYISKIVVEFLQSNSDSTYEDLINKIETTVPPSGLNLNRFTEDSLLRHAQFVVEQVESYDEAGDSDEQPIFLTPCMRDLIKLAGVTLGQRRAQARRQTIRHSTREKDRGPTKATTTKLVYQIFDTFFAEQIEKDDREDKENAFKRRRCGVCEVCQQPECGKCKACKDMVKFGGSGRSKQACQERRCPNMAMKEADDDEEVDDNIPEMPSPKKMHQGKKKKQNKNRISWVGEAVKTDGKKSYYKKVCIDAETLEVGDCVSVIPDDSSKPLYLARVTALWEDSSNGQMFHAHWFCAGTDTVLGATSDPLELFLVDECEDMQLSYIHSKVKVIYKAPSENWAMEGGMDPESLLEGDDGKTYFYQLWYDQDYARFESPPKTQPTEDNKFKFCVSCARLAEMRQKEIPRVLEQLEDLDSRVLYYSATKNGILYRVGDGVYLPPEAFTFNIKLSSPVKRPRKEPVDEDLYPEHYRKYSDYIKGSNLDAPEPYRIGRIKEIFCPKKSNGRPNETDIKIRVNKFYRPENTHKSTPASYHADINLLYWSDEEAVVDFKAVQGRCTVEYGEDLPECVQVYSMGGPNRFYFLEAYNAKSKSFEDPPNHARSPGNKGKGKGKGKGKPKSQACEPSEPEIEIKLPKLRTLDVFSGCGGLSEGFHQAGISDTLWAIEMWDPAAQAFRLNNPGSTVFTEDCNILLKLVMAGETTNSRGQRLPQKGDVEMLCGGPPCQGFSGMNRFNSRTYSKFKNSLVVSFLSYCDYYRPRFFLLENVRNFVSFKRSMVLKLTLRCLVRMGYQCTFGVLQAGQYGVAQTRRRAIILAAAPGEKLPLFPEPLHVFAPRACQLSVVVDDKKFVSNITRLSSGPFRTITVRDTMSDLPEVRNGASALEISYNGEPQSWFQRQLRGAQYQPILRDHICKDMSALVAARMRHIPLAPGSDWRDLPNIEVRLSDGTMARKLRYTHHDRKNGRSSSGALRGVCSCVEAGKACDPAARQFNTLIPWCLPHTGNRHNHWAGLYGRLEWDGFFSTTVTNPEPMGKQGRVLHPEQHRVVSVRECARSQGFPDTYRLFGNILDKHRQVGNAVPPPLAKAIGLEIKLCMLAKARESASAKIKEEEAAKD

Compound | IC50 (Histone deacetylase 1 [1]) | IC50 [3] | inhibition [4] | GI50 (A549) | GI50 (MCF7 [5]) | inhibition [6] | inhibition (Histone deacetylase 1 [7]) | inhibition [8] | IC50 [9] | IC50 (Histone deacetylase 8) | GI50 at 96 h [2] | inhibition (MCF7 [10]) | inhibition (MCF7 [11])
CO/N=C(\Cc1ccc(O)c(Br)c1)C(=O)NCCSC | 11000 nM | > 50000 nM | inactive | > 50000 nM | > 50000 nM | – | – | – | – | – | > 50000 nM | – | –
CSCCNC(=O)/C(Cc1ccc(O)c(Br)c1)=N/N | 50000 nM | > 50000 nM | inactive | > 50000 nM | > 50000 nM | – | – | – | – | – | > 50000 nM | – | –
O=C(CCNC(=O)/C(Cc1ccc(O)c(Br)c1)=N/O)NO | 2 nM | 190 nM | Active | 1590 nM | 1130 nM | – | Active | inactive | 310 nM | 1500 nM | 7860 nM | Active | –
CC(/C=C/C(=O)NO)=C\[C@@H](C)C(=O)c1ccc(N(C)C)cc1 | – | – | – | – | – | – | – | – | – | – | – | – | Active
O=C(NCCS)/C(Cc1ccc(F)c(Br)c1)=N/O | 1 nM | 640 nM | inactive | 6240 nM | 2870 nM | inactive | – | – | – | – | 7720 nM | – | –

Further lines, with some results ahead:

IC50 (Histone deacetylase 1 [1]) | IC50 [3] | inhibition [4] | GI50 (A549) | GI50 (MCF7 [5]) | inhibition [6] | inhibition (Histone deacetylase 1 [7]) | inhibition [8] | IC50 [9] | IC50 (Histone deacetylase 8) | Compound | GI50 at 96 h [2] | inhibition (MCF7 [10]) | inhibition (MCF7 [11])
12 nM | 3300 nM | inactive | 15200 nM | 9380 nM | inactive | – | – | – | – | O=C(NCCS)/C(Cc1ccccc1)=N/O | 10900 nM | – | –
1 nM | 510 nM | inactive | 4400 nM | 2250 nM | inactive | – | – | – | – | COc1cc(C/C(=N\O)C(=O)NCCS)cc(Br)c1OC | 4310 nM | – | –
1.8 nM | 3200 nM | inactive | 160 nM | 610 nM | inactive | – | – | – | – | COc1ccc(C/C(=N\O)C(=O)NCCS)cc1Br | 1130 nM | – | –
– | – | inactive | 2730 nM | 1000 nM | – | – | – | – | – | O=C(NCCSSCCNC(=O)/C(Cc1ccc(F)c(Br)c1)=N/O)/C(Cc1ccc(F)c(Br)c1)=N/O | 1800 nM | – | –
380 nM | 9500 nM | inactive | 49500 nM | – | – | – | – | – | – | CO/N=C(\Cc1ccc(O)c(Br)c1)C(=O)NCCSSCCNC(=O)/C(Cc1ccc(O)c(Br)c1)=N/OC | > 50000 nM | – | –
